Assay type in all cases: functional
The species named for one assay is Oryctolagus cuniculus. Nature of the assay: Compound was evaluated for the prokinetic activity by measuring smooth muscle contractility from rabbit duodenum isolated tissue. A digest of the protocol:
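Isolated rabbit duodenum in vitro; records induction of well-coordinated smooth muscle contractions; potency given as pED50.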

In the next assay the test system is Escherichia coli. Nature of the assay: In vitro antibacterial activity against the Escherichia coli (No. of strains used :5).
Another assay has as its system Streptococcus sp. The experiment in a line: In vitro antibacterial activity against the Streptococcus sp. (No. of strains used :4).
The subject of another assay is Staphylococcus aureus. The experiment in a line: In vitro antibacterial activity against the Staphylococcus aureus (No. of strains used :5).

The term MIC denotes the lowest concentration that inhibits growth of the organism. Read a low MIC as a more susceptible organism.

SMILES strings stand for the structures. Some results are limits rather than exact numbers.

`CC[C@H]1OC(=O)[C@H](C)[C@@H](OC2C[C@@](C)(OC)C[C@H](C)O2)[C@H](C)[C@@H](OC2O[C@H](C)C[C@H](N(C)Cc3ccccc3)[C@H]2O)[C@@]2(C)C[C@H](C)[C@H](O2)[C@H](C)[C@@H](O)[C@]1(C)O` (some centres not stated) yielded a pED50 in the assay filed under Oryctolagus cuniculus of 4. Compound `CC[C@H]1OC(=O)[C@H](C)[C@@H](OC2C[C@@](C)(OC)C[C@H](C)O2)[C@H](C)[C@@H](OC2O[C@H](C)C[C@H](N(C)C)[C@H]2O)[C@@]2(C)C[C@@H](C)[C@H](O2)[C@H](C)[C@@H](O)[C@]1(C)O` (some centres not stated) showed a pED50 in the assay filed under Oryctolagus cuniculus of 7.8. Same read-out and setting: to `CC[C@H]1OC(=O)[C@H](C)[C@@H](OC2C[C@@](C)(OC)C[C@H](C)O2)[C@H](C)[C@@H](OC2O[C@H](C)C[C@H](N(C)CC)[C@H]2O)[C@@]2(C)CC(C)=C(O2)[C@H](C)[C@@H](O)[C@H]1C` (some centres not stated) belongs 7.22.

`CC[C@H]1OC(=O)[C@H](C)[C@@H](OC2C[C@@](C)(OC)C[C@H](C)O2)[C@H](C)[C@@H](OC2O[C@H](C)C[C@H](N(C)CCN)[C@H]2O)[C@@]2(C)C[C@H](C)[C@H](O2)[C@H](C)[C@@H](O)[C@]1(C)O` (some centres not stated): the pED50 in the assay filed under Oryctolagus cuniculus was 6.43.

In the assay filed under Oryctolagus cuniculus, `CC[C@H]1OC(=O)[C@H](C)[C@@H](OC2C[C@@](C)(OC)C[C@H](C)O2)[C@H](C)[C@@H](OC2O[C@H](C)C[C@H](N(C)C)[C@H]2O)[C@@]2(C)C[C@@H](C)[C@@H](O2)[C@H](C)[C@@H](O)[C@]1(C)O` (some centres not stated) showed a pED50 of 5.45. For the compound `CC[C@H]1OC(=O)[C@H](C)[C@@H](OC2C[C@@](C)(OC)C[C@H](C)O2)[C@H](C)[C@@H](OC2O[C@H](C)C[C@H](N(C)C)[C@H]2O)[C@@]2(C)C[C@H](C)[C@H](O2)[C@H](C)[C@@H](O)[C@]1(C)O` (some centres not stated), the MIC against Escherichia coli, with Streptococcus sp. and against Staphylococcus aureus was > 100 µg/mL in each case. In addition, in the assay filed under Oryctolagus cuniculus, the pED50 came out at 7.93.

Compound `CC[C@H]1OC(=O)[C@H](C)[C@@H](OC2C[C@@](C)(OC)C[C@H](C)O2)[C@H](C)[C@@H](OC2O[C@H](C)C[C@H](N(C)CC#N)[C@H]2O)[C@@]2(C)C[C@H](C)[C@H](O2)[C@H](C)[C@@H](O)[C@]1(C)O` (some centres not stated) displayed a pED50 in the assay filed under Oryctolagus cuniculus of 5.71. The same measure, in the same setting: the same measure for `CC[C@H]1OC(=O)[C@H](C)[C@@H](OC2C[C@@](C)(OC)C[C@H](C)O2)[C@H](C)[C@@H](OC2O[C@H](C)C[C@H](N(C)CCF)[C@H]2O)[C@@]2(C)C[C@H](C)[C@H](O2)[C@H](C)[C@@H](O)[C@]1(C)O` (some centres not stated): 6.67; for `CC[C@H]1OC(=O)[C@H](C)[C@@H](OC2C[C@@](C)(OC)C[C@H](C)O2)[C@H](C)[C@@H](OC2O[C@H](C)C[C@H](NC)[C@H]2O)[C@@]2(C)C[C@H](C)[C@H](O2)[C@H](C)[C@@H](O)[C@]1(C)O` (some centres not stated): 7.64; for `CCCCN(C)[C@H]1C[C@@H](C)OC(O[C@@H]2[C@@H](C)[C@H](OC3C[C@@](C)(OC)C[C@H](C)O3)[C@@H](C)C(=O)O[C@H](CC)[C@@](C)(O)[C@H](O)[C@@H](C)[C@H]3O[C@]2(C)C[C@@H]3C)[C@@H]1O` (some centres not stated): 4.71. For `CC[C@H]1OC(=O)[C@H](C)[C@@H](OC2C[C@@](C)(OC)C[C@H](C)O2)[C@H](C)[C@@H](OC2O[C@H](C)C[C@H](N(C)CC)[C@H]2O)[C@@]2(C)C[C@H](C)[C@H](O2)[C@H](C)[C@@H](O)[C@]1(C)O` (some centres not stated), the minimal inhibitory concentration (MIC) in the assay on Escherichia coli, in the assay with Streptococcus sp. and with Staphylococcus aureus was > 100 µg/mL in each case. This compound also returned a pED50 in the assay filed under Oryctolagus cuniculus of 8.54. For `CC[C@H]1OC(=O)[C@H](C)[C@@H](OC2C[C@@](C)(OC)C[C@H](C)O2)[C@H](C)[C@@H](OC2O[C@H](C)C[C@H](N(C)CCO)[C@H]2O)[C@@]2(C)C[C@H](C)[C@H](O2)[C@H](C)[C@@H](O)[C@]1(C)O` (some centres not stated), the MIC against Escherichia coli, in the assay on Streptococcus sp. and in the assay with Staphylococcus aureus was > 100 µg/mL in each case. The compound further registered a pED50 in the assay listed under Oryctolagus cuniculus of 8.11. Compound `CC[C@H]1OC(=O)[C@H](C)[C@@H](OC2C[C@@](C)(OC)C[C@H](C)O2)[C@H](C)[C@@H](OC2O[C@H](C)C[C@H](N(C)C(C)C)[C@H]2O)[C@@]2(C)C[C@H](C)[C@H](O2)[C@H](C)[C@@H](O)[C@]1(C)O` (some centres not stated) yielded a pED50 in the assay filed under Oryctolagus cuniculus of 7.75.

The values above are taken from ChEMBL document CHEMBL1131076, “Synthesis of 9-deoxo-4''-deoxy-6,9-epoxyerythromycin derivatives: novel and acid-stable motilides” (1998).
